The source of these data is publication PMC6525014 (Journal of labelled compounds & radiopharmaceuticals, 2019).

A value given as a limit tells only on which side of the number the result lay.

A short description of data set [1]: Metabolic stability in pooled SD rat liver microsomes. It is filed as in vitro ADME. The conditions noted are these: for half-life at 1 μM: SD, rat, pooled rat liver microsomes, pH 7.4. The method, boiled down: (§1)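 Pooled liver microsomes (CD-1 mouse, SD rat or human) at 0.5 mg/mL, with 1 μM test compound, 1.7 mM β-NADPH and 3.3 mM MgCl2 in 0.1 M phosphate pH 7.4, 37°C, DMSO <0.1% final. Samples at 0, 5, 10, 15, 30, 45, 60 min were quenched in cold acetonitrile with internal standard. Parent remaining measured by negative-ion MRM LC–MS/MS. t1/2 from ln(remaining) versus time. Controls: no-NADPH, verapamil.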

Data set [2] can be described thus: Metabolic stability in pooled human liver microsomes. Format: in vitro ADME. The conditions noted are these: for half-life at 1 μM: human, pooled human liver microsomes, pH 7.4. In outline: as §1
For orientation: Liver microsomes are vesicles of endoplasmic reticulum, rich in cytochrome P450 enzymes.

Data set [3] is described as follows: Metabolic stability in pooled CD-1 mouse liver microsomes. Format: in vitro ADME. The conditions noted are these: for half-life at 1 μM: CD-1, mouse, pooled mouse liver microsomes, pH 7.4. The method, boiled down:
as §1

For data set [4], the system named is obese mice. To be noted: earlier work of the authors; cited from earlier work.

For `CC(C)c1ccc2oc3nc(N)c(C(=O)O)cc3c(=O)c2c1` [Compound 1, amlexanox], the half-life at 1 μM in data set [1], in data set [2] and in data set [3] was more than 1 h in each case. The “more unmetabolized amlexanox remaining compared to d2-amlexanox” value in data set [2] (human liver microsomes, after 60 min) is “about 8%”; in data set [3] (mice liver microsomes, after 60 min) it was “about 8%”. Also, in data set [4], the “effects in obese mice” value is “weight loss in obese mice, improved insulin sensitivity, and reduced hepatic steatosis and inflammation”.
Regarding `[2H]CC([2H])(C)c1ccc2oc3nc(N)c(C(=O)O)cc3c(=O)c2c1` (stereo not shown) [Compound 5, 2-Amino-5-oxo-7-(propan-2-yl-1,2-d2)-5H-chromeno[2,3-b]pyridine-3-carboxylic acid], the half-life at 1 μM in data set [1], in data set [2] and in data set [3] was more than 1 h in each case. For the same compound, the “stability relative to amlexanox” value in data set [1] (rat liver microsomes) is given as “more stable than amlexanox (1)”.
